Measured values: ChEMBL document CHEMBL1122839, “Synthesis and antidiarrheal activity of N-(aminoiminomethyl)-1H-pyrrole-1-acetamides related to guanfacine” (1985)
“And” between values parts separate entries of the source, which are not always exact repeats. Equal entries are not always repeated. The source made the active and inactive calls. The rule behind the calls is not given here.

Legend:
[1] = system: Rattus norvegicus; experiment: Percent inhibition of caster oil induced diarrhea in rats at a dose of 30 mg/kg peroral administration after 2 hours; assay type: functional; details: route oral
[2] = system: Rattus norvegicus; experiment: Percent inhibition of caster oil induced diarrhea in rats at a dose of 30 mg/kg peroral administration after 6 hours; NS=Not significant; assay type: functional, organism-based; set-up: dose 30 mg/kg
[3] = system: Rattus norvegicus; experiment: Percent inhibition of caster oil induced diarrhea in rats at a dose of 30 mg/kg peroral administration after 6 hours; assay type: functional; details: for inhibition in vivo at 30 mg/kg: Rattus norvegicus, 6 h
[4] = system: Rattus norvegicus; experiment: Cardiovascular activity in normotensive rats at a dose of 30 mg/kg oral administration after 4 hr; assay type: functional
How it was run: (§1)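 Female normotensive rats with left carotid artery cannulae placed under anaesthesia. The next day they received the test substance orally in 0.5% hydroxymethylcellulose/0.9% saline (10 mL/kg), or vehicle alone. Systolic blood pressure was measured from the cannula, and heart rate from the pressure-triggered tachometer, predose and at 1, 2, 4 and 6 h. Values are means; significance was judged against predose values.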

[5] = system: Rattus norvegicus; experiment: Cardiovascular activity in normotensive rats at a dose of 30 mg/kg oral administration after 6 hr; assay type: functional; how it was run: as §1
[6] = system: Rattus norvegicus; experiment: Percent inhibition of caster oil induced diarrhea in rats at a dose of 10 mg/kg peroral administration after 2 hours; assay type: functional; details: route oral
[7] = system: Rattus norvegicus; experiment: Percent inhibition of caster oil induced diarrhea in rats at a dose of 10 mg/kg peroral administration after 6 hours; assay type: functional; details: for Inhibition: 10 mg/kg; for inhibition in vivo at 10 mg/kg: Rattus norvegicus, 6 h
[8] = system: Rattus norvegicus; experiment: Cardiovascular activity in normotensive rats after oral administration of 30 mg/kg after 2 hr; assay type: functional; how it was run: as §1
[9] = system: Rattus norvegicus; experiment: Cardiovascular activity in normotensive rats after oral administration of 30 mg/kg after 4 hr; assay type: functional; how it was run: as §1
[10] = system: Rattus norvegicus; experiment: Cardiovascular activity in normotensive rats after oral administration of 30 mg/kg after 6 hr; assay type: functional; how it was run: as §1
[11] = system: Rattus norvegicus; experiment: Cardiovascular activity in normotensive rats at a dose of 30 mg/kg oral administration after 1 hr; assay type: functional; how it was run: as §1
[12] = system: Rattus norvegicus; experiment: Cardiovascular activity in normotensive rats at a dose of 30 mg/kg oral administration after 2 hr; assay type: functional; how it was run: as §1
[13] = system: Rattus norvegicus; experiment: Cardiovascular activity in normotensive rats after oral administration of 30 mg/kg after 1 hr; assay type: functional
How it was run: (§2)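 Female normotensive rats with left carotid artery cannulae implanted under anaesthesia; dosed orally the next day in 0.5% hydroxymethylcellulose/0.9% saline (10 mL/kg) or vehicle alone. Systolic blood pressure taken by pressure transducer before dosing and at 1, 2, 4, 6 h; heart rate from tachometer triggered by pressure signal. Mean values; significance versus predose.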

[14] = system: Rattus norvegicus; experiment: Percent inhibition of caster oil induced diarrhea in rats at a dose of 30 mg/kg peroral administration after 2 hours; NS=Not significant; assay type: functional, organism-based; set-up: dose 30 mg/kg
[15] = system: Rattus norvegicus; experiment: Percent inhibition of caster oil induced diarrhea in rats at a dose of 3 mg/kg peroral administration after 2 hours; assay type: functional; details: route oral
[16] = system: Rattus norvegicus; experiment: The compound was tested for cardiovascular activity in normotensive rats after oral administration of 30 mg/kg after 1 hr; assay type: functional, Heart; how it was run: as §1
[17] = system: Rattus norvegicus; experiment: Percent inhibition of caster oil induced diarrhea in rats at a dose of 1 mg/kg peroral administration after 2 hours; assay type: functional; details: route oral
[18] = system: Rattus norvegicus; experiment: Percent inhibition of caster oil induced diarrhea in rats at a dose of 3 mg/kg peroral administration after 6 hours; NS=Not significant; assay type: functional, organism-based; set-up: dose 3 mg/kg
[19] = system: Rattus norvegicus; experiment: Percent inhibition of caster oil induced diarrhea in rats at a dose of 1 mg/kg peroral administration after 6 hours; NS=Not significant; assay type: functional, organism-based; set-up: dose 1 mg/kg
[20] = system: Rattus norvegicus; experiment: Percent inhibition of caster oil induced diarrhea in rats at a dose of 1 mg/kg peroral administration after 6 hr; NS=Not significant; assay type: functional, organism-based; set-up: dose 1 mg/kg
[21] = system: Rattus norvegicus; experiment: Percent inhibition of caster oil induced diarrhea in rats at a dose of 3 mg/kg peroral administration after 6 hr; NS=Not significant; assay type: functional, organism-based; set-up: dose 3 mg/kg
[22] = system: Rattus norvegicus; experiment: Percent inhibition of caster oil induced diarrhea in rats at a dose of 1 mg/kg peroral administration after 2 hours; NS=Not significant; assay type: functional, organism-based; set-up: dose 1 mg/kg
[23] = system: Rattus norvegicus; experiment: Percent inhibition of caster oil induced diarrhea in rats at a dose of 1 mg/kg peroral administration after 6 hr; assay type: functional; details: route oral
[24] = system: Rattus norvegicus; experiment: Percent inhibition of caster oil induced diarrhea in rats at a dose of 1 mg/kg peroral administration after 2 hr; assay type: functional; details: route oral
[25] = system: Rattus norvegicus; experiment: Percent inhibition of caster oil induced diarrhea in rats after 2 hours at 3 mg/kg of dose after peroral administration; assay type: functional; details: route oral
[26] = system: Rattus norvegicus; experiment: Percent inhibition of caster oil induced diarrhea in rats after 6 hours at 1 mg/kg of dose after peroral administration; NS=Not significant; assay type: functional, organism-based; set-up: dose 1 mg/kg
[27] = system: Rattus norvegicus; experiment: Percent inhibition of caster oil induced diarrhea in rats after 6 hours at 3 mg/kg of dose after peroral administration; NS=Not significant; assay type: functional, organism-based; set-up: dose 3 mg/kg
[28] = system: Rattus norvegicus; experiment: Percent inhibition of caster oil induced diarrhea in rats after 2 hours at 1 mg/kg of dose after peroral administration; NS=Not significant; assay type: functional, organism-based; set-up: dose 1 mg/kg
[29] = system: Rattus norvegicus; experiment: Percent inhibition of caster oil induced diarrhea in rats at a dose of 3 mg/kg peroral administration after 2 hr; assay type: functional; details: route oral
How it was run: (§3)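 Male rats housed singly on wide-mesh grids, food-deprived overnight, water free; groups of six dosed orally in 0.3% hydroxymethylcellulose/0.9% saline (10 mL/kg) or vehicle. Castor oil 1 mL orally 1 h later. Feces collected on preweighed papers and weighed at 2 and 6 h after castor oil; output expressed as percentage of vehicle group.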

[30] = system: Rattus norvegicus; experiment: Percent inhibition of caster oil induced diarrhea in rats at a dose of 3 mg/kg peroral administration after 6 hr; assay type: functional; details: route oral; how it was run: as §3
[31] = system: Rattus norvegicus; experiment: Cardiovascular activity in normotensive rats after oral administration of 30 mg/kg aof the compound after 1 hr; assay type: functional; how it was run: as §2

CC1C=C[C@@H](C)N1CC(=O)NC1=NCCN1 (stereo partly specified)
inhibition in vivo at 30 mg/kg [1]: 35%
inhibition [2]: inactive

C/N=C(\N)NC(=O)CN1C(C)C=C[C@H]1C (stereo partly specified)
inhibition in vivo at 30 mg/kg [1]: 88%
inhibition [2]: inactive

Cc1ccc(C)n1CC(=O)N=C(N)N.Cl
inhibition in vivo at 30 mg/kg [1]: 96%
inhibition in vivo at 30 mg/kg ([3]; po): 96%
Heart rate [4]: 218 beats min-1
Heart rate [5]: 242 beats min-1
inhibition in vivo at 10 mg/kg [6]: 100%
Inhibition ([7]; route oral): 75% and 97%
Systolic blood pressure [8]: 159 mmHg
Systolic blood pressure [9]: 163 mmHg
Systolic blood pressure [10]: 138 mmHg
Heart rate [11]: 175 beats min-1
Heart rate [12]: 218 beats min-1
Systolic blood pressure [13]: 193 mmHg

CC1C=C[C@@H](C)N1C(=O)C(=O)N=C(N)N (stereo partly specified)
inhibition [14]: inactive
inhibition [2]: inactive

CC1C=C[C@@H](C)N1C(C)C(=O)N=C(N)N (stereo partly specified)
inhibition [14]: inactive
inhibition [2]: inactive

CC1C=C[C@@H](C)N1CCC(=O)N=C(N)N (stereo partly specified)
inhibition [14]: inactive
inhibition [2]: inactive

CC1C=C[C@@H](C)N1CCN=C(N)N (stereo partly specified)
inhibition [14]: inactive
inhibition [2]: inactive

CC1CC[C@@H](C)N1CC(=O)N=C(N)N (stereo partly specified)
inhibition [14]: inactive
inhibition [2]: inactive

CC1C=C[C@@H](C)N1CC(=O)N=C(N)N.Cl.Cl (stereo in doubt; 2)
inhibition in vivo at 30 mg/kg [1]: 100%
inhibition in vivo at 30 mg/kg ([3]; po): 99%
inhibition in vivo at 3 mg/kg [15]: 100%
Heart rate [16]: 395 beats min-1
inhibition in vivo at 10 mg/kg [6]: 100%
Inhibition ([7]; route oral): 86%
Heart rate [8]: 373 beats min-1
Systolic blood pressure [8]: 137 mmHg
Heart rate [9]: 418 beats min-1
Systolic blood pressure [9]: 133 mmHg
Heart rate [10]: 443 beats min-1
Systolic blood pressure [10]: 134 mmHg
Systolic blood pressure [13]: 133 mmHg
inhibition in vivo at 1 mg/kg [17]: 92%

CC1C=C[C@@H](C)N1CC(=O)N=C(N)N (stereo in doubt; 2)
inhibition [18]: Not siginificant
inhibition [19]: inactive

CC1C=C[C@@H](C)N1CC(=O)N=C(N)N.Cl.Cl (stereo in doubt; 10)
inhibition in vivo at 3 mg/kg [15]: 100%
Inhibition ([7]; route oral): 52%

CC1C=C[C@@H](C)N1CC(=O)N=C(N)N (stereo in doubt; 10)
inhibition [20]: inactive
inhibition [21]: inactive
inhibition [22]: inactive

CC1C=C[C@@H](C)N1CC(=O)N=C(N)N.Cl.Cl (stereo in doubt; 11)
inhibition in vivo at 1 mg/kg [23]: 46%
Inhibition ([3]; route oral, 30 mg/kg): 100%
Inhibition ([7]; route oral): 45%
inhibition in vivo at 1 mg/kg [24]: 100%

CNC(=N)NC(=O)Nc1c(C)cccc1C [LIDAMIDINE]
inhibition in vivo at 30 mg/kg [1]: 100%
inhibition in vivo at 30 mg/kg ([3]; po): 100%
inhibition in vivo at 3 mg/kg [25]: 100%
inhibition [26]: inactive
inhibition [27]: inactive
inhibition in vivo at 10 mg/kg [6]: 100%
inhibition in vivo at 10 mg/kg ([7]; po): 68%
Heart rate [8]: 241 beats min-1
Systolic blood pressure [8]: 132 mmHg
Heart rate [9]: 261 beats min-1
Systolic blood pressure [9]: 126 mmHg
Heart rate [10]: 298 beats min-1
Systolic blood pressure [10]: 131 mmHg
Heart rate [13]: 263 beats min-1
Systolic blood pressure [13]: 123 mmHg
inhibition [28]: inactive

CN(C)C(=O)C(CCN1CCC(O)(c2ccc(Cl)cc2)CC1)(c1ccccc1)c1ccccc1 [LOPERAMIDE]
inhibition in vivo at 30 mg/kg [1]: 98%
inhibition in vivo at 30 mg/kg ([3]; route oral): 97%
inhibition in vivo at 3 mg/kg [29]: 96%
inhibition in vivo at 3 mg/kg [30]: 77%
inhibition in vivo at 10 mg/kg [6]: 100%
inhibition in vivo at 10 mg/kg ([7]; route oral): 99%
Heart rate [8]: 290 beats min-1
Systolic blood pressure [8]: 117 mmHg
Heart rate [9]: 324 beats min-1
Systolic blood pressure [9]: 124 mmHg
Heart rate [10]: 360 beats min-1
Systolic blood pressure [10]: 125 mmHg
Systolic blood pressure [31]: 119 mmHg
Heart rate [13]: 278 beats min-1
